Bridges are numbered along the chain shown (N, C = ends). Roman numbers before positions name the chains, in order. [ ]: non-standard residue; d: D form. NMeR = CN[C@@H](CCCNC(=N)N)C(=O)O; Api = NC1(C(=O)O)CCNCC1; Dab = NCC[C@H](N)C(=O)O
Columns and labels:
Format in all cases: functional
Escherichia coli [1] = assay: Antimicrobial activity against Escherichia coli E396 by broth macrodilution method
Procedure, shortened: (§1)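 MIC by CLSI-approved broth macrodilution in one-quarter-strength cation-adjusted Mueller Hinton broth, each drug tested alone. Clinical gram-negative isolates were stored frozen at −70°C in double-strength skim milk before testing.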

Escherichia coli [2] = assay: Antimicrobial activity against Escherichia coli E436 by broth macrodilution method
Procedure, shortened: (§2)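 CLSI-approved broth macrodilution in one-quarter-strength cation-adjusted Mueller Hinton broth. Each drug was tested alone against each clinical gram-negative isolate to give the MIC. Strains were stored frozen at −70°C in double-strength skim milk before testing.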

Citrobacter freundii [3] = assay: Antimicrobial activity against Citrobacter freundii E400 by broth macrodilution method; procedure, shortened: as §2
Klebsiella pneumoniae [4] = assay: Antimicrobial activity against Klebsiella pneumoniae E426 by broth macrodilution method; procedure, shortened: as §2
Escherichia coli [5] = assay: Antimicrobial activity against Escherichia coli E435 by broth macrodilution method; procedure, shortened: as §2
Klebsiella pneumoniae [6] = assay: Antimicrobial activity against Klebsiella pneumoniae E368 by broth macrodilution method; procedure, shortened: as §2
Escherichia coli [7] = assay: Antimicrobial activity against Escherichia coli E430 by broth macrodilution method; procedure, shortened: as §2
Citrobacter freundii [8] = assay: Antimicrobial activity against Citrobacter freundii E384 by broth macrodilution method; procedure, shortened: as §1
Escherichia coli [9] = assay: Antimicrobial activity against Escherichia coli E408 by broth macrodilution method; procedure, shortened: as §2
Klebsiella pneumoniae [10] = assay: Antimicrobial activity against Klebsiella pneumoniae E422 by broth macrodilution method; procedure, shortened: as §1
Klebsiella pneumoniae [11] = assay: Antimicrobial activity against Klebsiella pneumoniae E431 by broth macrodilution method; procedure, shortened: as §2
Klebsiella pneumoniae [12] = assay: Antimicrobial activity against Klebsiella pneumoniae E372 by broth macrodilution method; procedure, shortened: as §2
Escherichia coli [13] = assay: Antimicrobial activity against Escherichia coli E412 by broth macrodilution method; procedure, shortened: as §2
Enterobacter cloacae [14] = assay: Antimicrobial activity against Enterobacter cloacae E373 by broth macrodilution method; procedure, shortened: as §1
Klebsiella pneumoniae [15] = assay: Antimicrobial activity against Klebsiella pneumoniae E363 by broth macrodilution method; procedure, shortened: as §1
Pseudomonas aeruginosa [16] = assay: Antimicrobial activity against Pseudomonas aeruginosa P335 by broth macrodilution method; procedure, shortened: as §1
Escherichia coli [17] = assay: Antimicrobial activity against Escherichia coli E424 by broth macrodilution method; procedure, shortened: as §2
Enterobacter cloacae [18] = assay: Antimicrobial activity against Enterobacter cloacae E397 by broth macrodilution method; procedure, shortened: as §1
Klebsiella pneumoniae [19] = assay: Antimicrobial activity against Klebsiella pneumoniae E433 by broth macrodilution method; procedure, shortened: as §1
Klebsiella pneumoniae [20] = assay: Antimicrobial activity against Klebsiella pneumoniae E367 by broth macrodilution method; procedure, shortened: as §2
Klebsiella pneumoniae [21] = assay: Antimicrobial activity against Klebsiella pneumoniae E370 by broth macrodilution method; procedure, shortened: as §2
Escherichia coli [22] = assay: Antimicrobial activity against Escherichia coli E393 by broth macrodilution method; procedure, shortened: as §1
Klebsiella pneumoniae [23] = assay: Antimicrobial activity against Klebsiella pneumoniae E371 by broth macrodilution method; procedure, shortened: as §2
Escherichia coli [24] = assay: Antimicrobial activity against Escherichia coli E351 by broth macrodilution method; procedure, shortened: as §1
Escherichia coli [25] = assay: Antimicrobial activity against Escherichia coli E394 by broth macrodilution method; procedure, shortened: as §2
Escherichia coli [26] = assay: Antimicrobial activity against Escherichia coli E409 by broth macrodilution method; procedure, shortened: as §2
Escherichia coli [27] = assay: Antimicrobial activity against Escherichia coli E410 by broth macrodilution method; procedure, shortened: as §1
Escherichia coli [28] = assay: Antimicrobial activity against Escherichia coli E413 by broth macrodilution method; procedure, shortened: as §2
Klebsiella pneumoniae [29] = assay: Antimicrobial activity against Klebsiella pneumoniae E353 by broth macrodilution method; procedure, shortened: as §2
Klebsiella pneumoniae [30] = assay: Antimicrobial activity against Klebsiella pneumoniae E364 by broth macrodilution method; procedure, shortened: as §2
Klebsiella pneumoniae [31] = assay: Antimicrobial activity against Klebsiella pneumoniae E411 by broth macrodilution method; procedure, shortened: as §2
Escherichia coli [32] = assay: Antimicrobial activity against Escherichia coli E434 by broth macrodilution method; procedure, shortened: as §2
Klebsiella pneumoniae [33] = assay: Antimicrobial activity against Klebsiella pneumoniae E369 by broth macrodilution method; procedure, shortened: as §2
Escherichia coli [34] = assay: Antimicrobial activity against Escherichia coli E395 by broth macrodilution method; procedure, shortened: as §1
Klebsiella pneumoniae [35] = assay: Antimicrobial activity against Klebsiella pneumoniae E354 by broth macrodilution method; procedure, shortened: as §1
Escherichia coli [36] = assay: Antimicrobial activity against Escherichia coli E425 by broth macrodilution method; procedure, shortened: as §2
Klebsiella pneumoniae [37] = assay: Antimicrobial activity against Klebsiella pneumoniae E427 by broth macrodilution method; procedure, shortened: as §2
Klebsiella pneumoniae [38] = assay: Antimicrobial activity against Klebsiella pneumoniae E366 by broth macrodilution method; procedure, shortened: as §1
Pseudomonas aeruginosa [39] = assay: Antimicrobial activity against Pseudomonas aeruginosa P330 by broth macrodilution method; procedure, shortened: as §1
Klebsiella pneumoniae [40] = assay: Antimicrobial activity against Klebsiella pneumoniae E428 by broth macrodilution method; procedure, shortened: as §1
Escherichia coli [41] = assay: Antimicrobial activity against Escherichia coli E346 by broth macrodilution method; procedure, shortened: as §1
Escherichia coli [42] = assay: Antimicrobial activity against Escherichia coli E439 by broth macrodilution method; procedure, shortened: as §1
Klebsiella pneumoniae [43] = assay: Antimicrobial activity against Klebsiella pneumoniae E432 by broth macrodilution method; procedure, shortened: as §1
Klebsiella pneumoniae [44] = assay: Antimicrobial activity against Klebsiella pneumoniae E356 by broth macrodilution method; procedure, shortened: as §1
Klebsiella pneumoniae [45] = assay: Antimicrobial activity against Klebsiella pneumoniae E362 by broth macrodilution method; procedure, shortened: as §1
Klebsiella pneumoniae [46] = assay: Antimicrobial activity against Klebsiella pneumoniae E418 by broth macrodilution method; procedure, shortened: as §1
Escherichia coli [47] = assay: Antimicrobial activity against Escherichia coli E438 by broth macrodilution method; procedure, shortened: as §1
Escherichia coli [48] = assay: Antimicrobial activity against Escherichia coli E437 by broth macrodilution method; procedure, shortened: as §1
Escherichia coli [49] = assay: Antimicrobial activity against Escherichia coli E341 by broth macrodilution method; procedure, shortened: as §1
Escherichia coli [50] = assay: Antimicrobial activity against Escherichia coli E342 by broth macrodilution method; procedure, shortened: as §1

C[C@H]1COc2c(N3CCN(C)CC3)c(F)cc3c(=O)c(C(=O)O)cn1c23.C[C@H]1COc2c(N3CCN(C)CC3)c(F)cc3c(=O)c(C(=O)O)cn1c23.O [LEVOFLOXACIN]
MIC (Escherichia coli [1]): 16 µg/mL
MIC (Escherichia coli [2]): 0.125 µg/mL
MIC (Citrobacter freundii [3]): 32 µg/mL
MIC (Klebsiella pneumoniae [4]): 4 µg/mL
MIC (Escherichia coli [5]): 0.125 µg/mL
MIC (Klebsiella pneumoniae [6]): 8 µg/mL
MIC (Escherichia coli [7]): 0.125 µg/mL
MIC (Citrobacter freundii [8]): 0.125 µg/mL
MIC (Escherichia coli [9]): 32 µg/mL
MIC (Klebsiella pneumoniae [10]): 16 µg/mL
MIC (Klebsiella pneumoniae [11]): 4 µg/mL
MIC (Klebsiella pneumoniae [12]): 0.25 µg/mL
MIC (Escherichia coli [13]): 8 µg/mL
MIC (Enterobacter cloacae [14]): 0.06 µg/mL
MIC (Klebsiella pneumoniae [15]): 0.06 µg/mL
MIC (Pseudomonas aeruginosa [16]): 16 µg/mL
MIC (Escherichia coli [17]): 0.25 µg/mL
MIC (Enterobacter cloacae [18]): 16 µg/mL
MIC (Klebsiella pneumoniae [19]): 16 µg/mL
MIC (Klebsiella pneumoniae [20]): 0.25 µg/mL
MIC (Klebsiella pneumoniae [21]): 32 µg/mL
MIC (Escherichia coli [22]): 16 µg/mL
MIC (Klebsiella pneumoniae [23]): 32 µg/mL
MIC (Escherichia coli [24]): 16 µg/mL
MIC (Escherichia coli [25]): 32 µg/mL
MIC (Escherichia coli [26]): 8 µg/mL
MIC (Escherichia coli [27]): 4 µg/mL
MIC (Escherichia coli [28]): 8 µg/mL
MIC (Klebsiella pneumoniae [29]): 0.25 µg/mL
MIC (Klebsiella pneumoniae [30]): 2 µg/mL
MIC (Klebsiella pneumoniae [31]): 2 µg/mL
MIC (Escherichia coli [32]): 0.125 µg/mL
MIC (Klebsiella pneumoniae [33]): 64 µg/mL
MIC (Escherichia coli [34]): 16 µg/mL
MIC (Klebsiella pneumoniae [35]): 16 µg/mL
MIC (Escherichia coli [36]): 2 µg/mL
MIC (Klebsiella pneumoniae [37]): 2 µg/mL

I: H-[Api]DKGSYLPRPTPPRPIYN[NMeR]N[Dab]-NH2 / II: H-[Api]DKGSYLPRPTPPRPIYN[NMeR]N (amide I:21-II:C)
MIC (Escherichia coli [1]): 16 µg/mL
MIC (Escherichia coli [2]): 8 µg/mL
MIC (Citrobacter freundii [3]): 8 µg/mL
MIC (Klebsiella pneumoniae [38]): 16 µg/mL
MIC (Klebsiella pneumoniae [4]): 4 µg/mL
MIC (Pseudomonas aeruginosa [39]): 256 µg/mL
MIC (Escherichia coli [5]): 8 µg/mL
MIC (Klebsiella pneumoniae [6]): 8 µg/mL
MIC (Klebsiella pneumoniae [40]): 8 µg/mL
MIC (Escherichia coli [41]): 64 µg/mL
MIC (Escherichia coli [7]): 16 µg/mL
MIC (Citrobacter freundii [8]): 512 µg/mL
MIC (Escherichia coli [9]): 16 µg/mL
MIC (Klebsiella pneumoniae [10]): 32 µg/mL
MIC (Klebsiella pneumoniae [11]): 4 µg/mL
MIC (Klebsiella pneumoniae [12]): 4 µg/mL
MIC (Escherichia coli [42]): 8 µg/mL
MIC (Escherichia coli [13]): 8 µg/mL
MIC (Enterobacter cloacae [14]): 4 µg/mL
MIC (Klebsiella pneumoniae [15]): 4 µg/mL
MIC (Klebsiella pneumoniae [43]): 128 µg/mL
MIC (Pseudomonas aeruginosa [16]): 128 µg/mL
MIC (Escherichia coli [17]): 64 µg/mL
MIC (Enterobacter cloacae [18]): 8 µg/mL
MIC (Klebsiella pneumoniae [19]): 8 µg/mL
MIC (Klebsiella pneumoniae [20]): 16 µg/mL
MIC (Klebsiella pneumoniae [21]): 4 µg/mL
MIC (Escherichia coli [22]): 16 µg/mL
MIC (Klebsiella pneumoniae [44]): 8 µg/mL
MIC (Klebsiella pneumoniae [45]): 4 µg/mL
MIC (Klebsiella pneumoniae [23]): 32 µg/mL
MIC (Klebsiella pneumoniae [46]): 8 µg/mL
MIC (Escherichia coli [24]): 32 µg/mL
MIC (Escherichia coli [25]): 32 µg/mL
MIC (Escherichia coli [26]): 16 µg/mL
MIC (Escherichia coli [47]): 8 µg/mL
MIC (Escherichia coli [27]): 4 µg/mL
MIC (Escherichia coli [48]): 4 µg/mL
MIC (Escherichia coli [28]): 32 µg/mL
MIC (Klebsiella pneumoniae [29]): 4 µg/mL
MIC (Klebsiella pneumoniae [30]): 8 µg/mL
MIC (Klebsiella pneumoniae [31]): 8 µg/mL
MIC (Escherichia coli [32]): 8 µg/mL
MIC (Escherichia coli [49]): 16 µg/mL
MIC (Klebsiella pneumoniae [33]): 8 µg/mL
MIC (Escherichia coli [34]): 32 µg/mL
MIC (Klebsiella pneumoniae [35]): 8 µg/mL
MIC (Escherichia coli [36]): 32 µg/mL
MIC (Escherichia coli [50]): 256 µg/mL
MIC (Klebsiella pneumoniae [37]): 8 µg/mL
